This note sets out measurements from ChEMBL document CHEMBL1123173, “Synthesis and antiherpes virus activity of phosphate and phosphonate derivatives of 9-[(1,3-dihydroxy-2-propoxy)methyl]guanine” (1986).

SMILES strings stand for the structures. Calls of active or inactive are those of the source. No cut-off for these calls is given here.

Test [1] concerns Vero. Kind of test: In vitro anticellular activity was measured against vero cells. The class given is functional. The note with it: Chlorocebus sabaeus, read-out: ID50 (the source's name). The method in brief: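 Cell proliferation assay in uninfected Vero cells.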
The test system of test [2] is MRC5. Kind of test: In vitro antiviral activity was measured against HCMV(AD-169) in MRC5 cells. The class given is functional. The note with it: Homo sapiens, read-out: ID50 (the source's name).
Test [3] relates to Mus musculus. Nature of the test: (§1) Effect of oral treatment with compound on HSV-2 induced mortality in mice at 5 mg/kg dose; NS=Not significant. It is filed as functional, organism-based. Also noted: dose 5 mg/kg. The method in brief:
(§2)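 Female Swiss-Webster mice (ca. 20 g) infected intraperitoneally with 5×10^4 PFU HSV-2 strain G (about ten 50% lethal doses). Oral dosing once every 24 h for 4 days, starting 24 h postinfection; saline controls. Survivors/total recorded, survivor increase tested by Fisher exact test; mean survival time (days ± standard deviation) compared by Mann-Whitney U test.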

Test [4] relates to Mus musculus. Kind of test: Effect of on mean survival time upon oral treatment on HSV-2 induced mortality in mice at 10 mg/kg dose. It is filed as functional. In short, it runs like this:
(§3)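 Female Swiss-Webster mice, about 20 g, infected intraperitoneally with 5×10^4 PFU of HSV-2 strain G (about ten LD50). Oral dosing once every 24 h for 4 days, starting 24 h post-infection, with a saline-treated control group. Groups of 19–20 mice. Survivors were scored and compared by Fisher exact test. Mean survival time (days ± SD) was compared by Mann-Whitney U test. NS means p > 0.05.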

For test [5], the system named is Mus musculus. Nature of the test: Effect of oral treatment with compound on HSV-2 induced mortality in mice at 5 mg/kg dose; 3/20. It is filed as functional. In short, it runs like this:
as §3

Test [6] has as its system Vero. Kind of test: In vitro antiviral activity was measured against HSV-1 (MP-PAA/DHPG) in Vero cells. It is filed as functional. The note with it: Chlorocebus sabaeus, read-out: ID50 (the source's name).
The test system of test [7] is Vero. Nature of the test: In vitro antiviral activity was measured against HSV-1 (F delta 305) in Vero cells. It is filed as functional. The note with it: Chlorocebus sabaeus, read-out: ID50 (the source's name).
The subject of test [8] is Mus musculus. Nature of the test: (§4) Effect of oral treatment with compound on HSV-2 induced mortality in mice at 20 mg/kg dose; NS=Not significant. The class given is functional, organism-based. Also noted: dose 20 mg/kg. In short, it runs like this: as §3
Test [9] relates to Mus musculus. Nature of the test: Effect of on mean survival time upon oral treatment on HSV-2 induced mortality in mice at 20 mg/kg dose. It is filed as functional. In short, it runs like this:
as §3

The test system of test [10] is Mus musculus. Nature of the test: Effect of oral treatment with compound on HSV-2 induced mortality in mice at 10 mg/kg dose; 0/20. It is filed as functional. The method in brief:
as §3

The test system of test [11] is Mus musculus. Described as §4. The class given is functional, organism-based. Details: dose 20 mg/kg. The method in brief: as §2
The source holds these as a separate data set.

Test [12] has as its system Mus musculus. Nature of the test: (§5) Effect of oral treatment with compound on HSV-2 induced mortality in mice at 10 mg/kg dose; NS=Not significant. The class given is functional, organism-based. Details: dose 10 mg/kg. In short, it runs like this:
as §3

In test [13] the test system is Mus musculus. The description is as §1. Details: dose 5 mg/kg. It is filed as functional, organism-based. In short, it runs like this:
as §3
The source holds these as a separate data set.

The subject of test [14] is Mus musculus. Kind of test: Effect of on mean survival time upon oral treatment on HSV-2 induced mortality in mice at 5 mg/kg dose. The class given is functional. The method in brief:
as §3

For test [15], the system named is Mus musculus. Described as §5. The class given is functional, organism-based. Details: dose 10 mg/kg. The method in brief:
as §2
The source holds these as a separate data set.

In test [16] the test system is Vero. Kind of test: In vitro antiviral activity was measured against HSV-1(F) in Vero cells. It is filed as functional. The conditions noted are these: Chlorocebus sabaeus, read-out: ID50 (the source's name).
Test [17] relates to Vero. Kind of test: In vitro antiviral activity was measured against HSV-2(G) in Vero cells. The class given is functional. The note with it: Chlorocebus sabaeus, read-out: ID50 (the source's name).
Test [18] relates to Mus musculus. Kind of test: Effect of oral treatment with compound on HSV-2 induced mortality in mice at 20 mg/kg dose; 3/20. It is filed as functional. The method in brief: as §3
In test [19] the test system is Mus musculus. Kind of test: Effect of oral treatment with compound on HSV-2 induced mortality in mice at 5 mg/kg dose; 8/20. The class given is functional. In short, it runs like this:
as §3

Test [20] deals with Mus musculus. Kind of test: Effect of oral treatment with compound on HSV-2 induced mortality in mice at 20 mg/kg dose; 10/20. The class given is functional. The method in brief:
as §3

Test [21] deals with Mus musculus. Nature of the test: Effect of oral treatment with compound on HSV-2 induced mortality in mice at 10 mg/kg dose; 3/20. It is filed as functional. In short, it runs like this:
as §3

In test [22] the test system is Mus musculus. Nature of the test: Effect of oral treatment with compound on HSV-2 induced mortality in mice at 20 mg/kg dose. The class given is functional. The method in brief:
as §3

Test [23] relates to Mus musculus. Kind of test: Effect of oral treatment with compound on HSV-2 induced mortality in mice at 5 mg/kg dose. It is filed as functional. The method in brief: as §3
Test [24] concerns Mus musculus. Nature of the test: Effect of oral treatment with compound on HSV-2 induced mortality in mice at 10 mg/kg dose. It is filed as functional. In short, it runs like this: as §3
Test [25] has as its system Mus musculus. Kind of test: Effect of oral treatment with compound on HSV-2 induced mortality in mice at 10 mg/kg dose; 4/20. It is filed as functional. In short, it runs like this:
as §3

For test [26], the system named is Mus musculus. Kind of test: Effect of oral treatment with compound on HSV-2 induced mortality in mice at 20 mg/kg dose; 6/20. The class given is functional. The method in brief:
as §3

Consider `Nc1nc(O)c2ncn(COC(CO)CCP(=O)(O)O)c2n1` (stereo unspecified), for which the IC50 in [1] is above 1000 µM; in test [2] it was 10 µM; in test [6], above 200 µM; in [7] it was 50 µM; in [16], 28 µM; in [17], above 100 µM. Further, the MST increase result in test [3], in test [11] and in [15] was “inactive” in each case. In addition, the MST in [4] was 8.3 days; in [9] it was 8.3 days; in [14] it was 8.2 days. The Survivors in test [5] was 3; in test [10] it was 0; in [18] it was 3. The Survivor increase entry in test [8], in [12] and in [13] was “inactive” each time.
For `Nc1nc2c(ncn2COC2COP(=O)(O)OC2)c(=O)[nH]1` (stereo unspecified), the Survivors in test [19] is 8; in test [20] it was 10; in [21], 3. Moreover, the IC50 came out at 40 µM in test [1]; 6 µM in test [2]; 7 µM in [6]; 0.5 µM in test [7]; 2 µM in [16]; 6 µM in test [17]. Further, the MST increase result in [3] and in test [15] was “inactive” each time. Moreover, the MST in test [4] is 10.6 days; in test [9], 11.6 days; in [14], 10.4 days. Further, the Survivor increase entry in test [12] and in [13] was “inactive” in each case. For the same compound, the Survivor increase in test [22] was 0.01. For the same compound, the “p-value for mean survival time increase” value in test [22] is recorded as below 0.01.
Turning to `Nc1ncnc2c1ncn2COC1COP(=O)(O)OC1` (stereo unspecified), the IC50 in test [16] was 600 µM; in [17] it was above 1000 µM.
As to `Nc1nc(O)c2ncn(COC(COP(=O)(O)O)COP(=O)(O)O)c2n1`, the IC50 in test [1] was 800 µM; in test [2], 8 µM; in test [6], above 200 µM; in test [7], 13 µM; in [16], 0.4 µM; in test [17] it was 5 µM. Besides, the Survivors is given as 8 in test [23], 4 in test [25] and 6 in test [26]. In addition, in test [3], the MST increase entry is “inactive”. Further, the MST in test [4] stood at 10.8 days; in test [9], 10.6 days; in test [14], 9.6 days. Besides, the Survivor increase entry in [8], in test [12] and in [13] was “inactive” throughout. The MST increase in test [24] was below 0.05. For the same compound, the “p-value for mean survival time increase” value in test [22] is listed as below 0.02.
